This note sets out measurements from PubChem BioAssay AID651572 (The Scripps Research Institute Molecular Screening Center, 2012).

Structures are written as SMILES. Where “and” joins values, the source holds several entries; their conditions need not be identical. Equal entries are not always repeated. The whole screen tested about 360,000 compounds, of which about 950 (0.26%) were called active.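 How the source made its calls: active means inhibition above a per-plate limit, mean inhibition of low control wells plus 3 SD (cut at about 25% in these data); inactive means the rest.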 What follows is part of a selection rich in actives, with near analogues and random picks from the rest. Some structures have more than one record in an assay (separate samples or runs), and their calls can disagree.

By inhibition is commonly meant the drop in the measured response relative to a control, in per cent.

Chain of ADP-ribosylation factor GTPase-activating protein 1 (Rattus norvegicus) (Q62848 1-136 limits assumed): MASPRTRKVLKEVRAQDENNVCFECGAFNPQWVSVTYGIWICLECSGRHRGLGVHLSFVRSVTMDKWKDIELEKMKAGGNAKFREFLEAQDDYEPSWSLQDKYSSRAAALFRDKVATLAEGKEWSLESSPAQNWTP

The target in this test is ADP-ribosylation factor GTPase-activating protein 1 (Rattus norvegicus) (UniProt Q62848). Nature of the test: inhibitors of rat ARFGAP1 GAP activity, primary screen, biochemical, fluorescence polarization, GDP tracer (AID 651572). To be noted: Arfgap1-stimulated ARF1 GTP hydrolysis, GDP FP detection; at 16.5 µM; stronger effect = higher value. In outline:
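Material: truncated rat Arfgap1 GAP domain; Incubation: compound-enzyme preincubation 20 min, reaction 120 min, detection 60 min, 25 °C; Read-out: percent inhibition of Arfgap1-stimulated GTP hydrolysis; Technique: FP, GDP Alexa 633 tracer displaced from anti-GDP antibody, 620/688 nm; Controls: No-Arfgap1 wells (100%) versus DMSO full-reaction wells (0%); Replication: single well per compound.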
(In general: Polarisation of emitted light reports the rotation of a fluorescent probe.)
On to `O=C(O)CCn1cc(/C=C/C(=O)c2ccc(Cl)cc2)c(-c2cccc(Br)c2)n1`, for which the inhibition is 26.5% (active). The value for `COCCCNC(=O)C[C@H]1C[C@@]2(C(=O)OC)C(=C[C@H](C(C)(C)C)O[C@@H]2C)N(Cc2ccc3c(c2)OCO3)C1=O` was 2.5% (inactive). For the compound `C#C[C@]1(O)CC[C@H]2[C@@H]3CCC4=CC(=O)CC[C@@H]4[C@H]3CC[C@@]21CC`, the inhibition was -2.58% (inactive) and 25.1% (active). Consider `O=C(N[C@H](Cc1ccccc1)C(=O)N1CCCN(Cc2cccs2)CC1)[C@H]1O[C@@H](n2ccc(=O)[nH]c2=O)[C@H](O)[C@@H]1O`, for which the inhibition was 17.7% (inactive). For `COc1cccc(NC(=O)N(C)C[C@@H]2OCc3cn(nn3)CCCC(=O)N([C@@H](C)CO)C[C@H]2C)c1` the value was 2.11% (inactive); for `COC(=O)[C@]12C[C@H](CC(=O)NCCCCc3ccccc3)C(=O)N(Cc3ccc4c(c3)OCO4)C1=C[C@H](C(C)(C)C)O[C@@H]2C`, 2.49% (inactive). For `COc1ccc(-n2nc3c(N4CCC(C(=O)NCc5ccccc5)CC4)nnc(C)c3c2C)cc1` the value was 26.9% (active); for `Brc1ccc(COCCc2cn(Cc3ccccc3)c3ccccc23)cc1`, 10.9% (inactive). The value for `COc1ccc(C)cc1NC(=O)CSc1ccc(Cl)cc1` was -5.43% (inactive).

In the case of `CCNS(=O)(=O)c1ccc(NC(=O)c2cncc(Br)c2)cc1`, the inhibition is -3.5% (inactive). The value for `Cc1ccc2nc(SCC(=O)N3CCN(c4ccccc4)CC3)nc(=O)n2c1` was 22.7% (inactive). The value for `Cc1ccc(NC(=O)c2ccc(Oc3ncccn3)cc2)cc1` was 25.6% (active); that for `CCCCCCCCN1C(=O)[C@@H](CC(=O)NCc2ccccc2)C[C@@]2(C(=O)OC)C1=C[C@H](C(C)(C)C)O[C@@H]2C` was 1.82% (inactive); that for `COC(=O)C1=C(C)N(Cc2cccc(C(F)(F)F)c2)C(=NCc2cccc(C(F)(F)F)c2)NC1c1ccccc1C(F)(F)F` (stereo not drawn) was 18.5% (inactive). For `Cc1ccc(NC(=O)N2c3ccccc3SC2c2ccco2)c(C)c1` (stereo not drawn) the value was -11.2% (inactive).

With `O=C(CN1CCN(c2ccccn2)CC1)NCc1cccs1`, the inhibition was 19.2% (inactive). Turning to `CCOC(=O)c1ccc(NC(=O)c2c(NCc3ccccc3)[nH]c(=O)[nH]c2=O)cc1`, the inhibition is -10.9% (inactive). Turning to `COc1ccc(NC(=S)NCc2cccs2)c(OC)c1`, the inhibition is 7.24% (inactive). The value for `CCCCOCC1CN(CCCC)S(=O)(=O)c2c(Oc3ccc(F)cc3)cccc2O1` (stereo not drawn) was -16.2% (inactive); that for `Fc1ccc(-c2ccc(-c3nn4c(-c5ccco5)nnc4s3)o2)cc1` was 3.63% (inactive).

With `CCOC(=O)/C=C/c1ccccc1O`, the inhibition is 1.41% (inactive). The value for `CN[C@H]1C[C@H]2c3[nH]c4c(-c5ccccc5)cccc4c3CCN2C(=O)[C@H]1[C@H](C)O` was 6.11% (inactive).

Take `Cc1ccc(N)cc1CN1CCN(c2ncc(Cc3ccccc3)cn2)CC1`: the inhibition is -5.78% (inactive). The value for `O=C(Nc1c(Cl)c(C2CC2)nn1-c1ccccc1)C(Cl)(Cl)Cl` was 1.34% (inactive).

For the compound `OC(COc1ccc(CN2CCSCC2)cc1)CN1CCCCC1` (stereo not drawn), the inhibition is -6.07% (inactive). Take `COC(=O)C1=C(C)N(Cc2cccc(C(F)(F)F)c2)C(=NCc2ccccc2)NC1c1ccc(Cl)cc1` (stereo not drawn): the inhibition is -7.39% (inactive). Turning to `O=S1(=O)c2c(cccc2N2CCCC2)O[C@H](COCc2ccccc2)CN1C1CC1`, the inhibition is -15.6% (inactive). The value for `COc1ccc(N2CCN(C(c3cc4ccc(C)cc4[nH]c3=O)c3nnnn3C3CCCC3)CC2)cc1` (stereo not drawn) was 7.55% (inactive); that for `O=C(CN1CCN(c2ccc(Cl)cc2)CC1)NCc1cccs1` was -5.05% (inactive).

Turning to `O=C1Nc2ccccc2C1=NN=Cc1ccco1`, the inhibition is 18.3% (inactive).

As for `Cc1cc(OC(=O)NCCc2ccc(F)cc2)ccc1F`, the inhibition is 17% (inactive). With `CCO[C@@H]1OC(C(N)=O)=C[C@H](c2ccc(Br)cc2)[C@H]1CCCO`, the inhibition is 37% (active).

On to `COc1ccc(CNC(=O)C2CCN(C(=O)c3ccccc3)CC2)cc1`, for which the inhibition is -4.15% (inactive). For `O=C(NCc1ccccc1)[C@@H]1CCCN1C(=O)[C@@H](NS(=O)(=O)c1ccc(F)cc1F)C1CCCCC1`, the inhibition is 2.51% (inactive). The value for `CCOC(=O)Cn1c2c(n(-c3ccc(F)cc3)c1=O)C=C(c1ccccc1)[C@@H](C)C(C(=O)N(C)C1CCCCC1)=C2` was -3.57% (inactive); that for `CCc1c(-c2ccccc2OC)ncn1CCc1ccccc1OC` was 2.34% (inactive). For the compound `c1ccc(-c2cc(-c3nnc4sc(-c5ccccn5)nn34)[nH]n2)cc1`, the inhibition is 37.4% (active).

Turning to `COc1ccc(CC(N)c2csc(NC(=O)Nc3ccc(C(C)C)cc3)n2)cc1` (stereo not drawn), the inhibition was 16% (inactive). The value for `Cc1cc(C)cc(NC(=O)C2CCCN(S(=O)(=O)c3ccc4[nH]c(=O)ccc4c3)C2)c1` (stereo not drawn) was 27.2% (active); that for `Cc1[nH]c2ccccc2c1CC(=O)Nc1ccc(Nc2cccnc2)c(-c2cccc(Cl)c2)c1` was 16.8% (inactive). `CC1(C)Cc2nc3sc4c(SCC(=O)NC(c5ccccc5)c5ccccc5)ncnc4c3cc2CO1`: the inhibition is -6.88% (inactive). The value for `COc1ccc(/C=C/C(=O)OCC(=O)NC2CCCCCC2)cc1OC` was -8.52% (inactive); that for `C[C@H](O)[C@@H]1C(=O)N2CCc3c([nH]c4c(-c5ccc6c(c5)OCO6)cccc34)[C@@H]2C[C@@H]1N(C)C(=O)c1ccco1` was 1.71% (inactive); that for `O=C(CCc1ccccc1)Nc1ncc([N+](=O)[O-])s1` was 29% (active). The value for `NC(=O)c1ncn([C@@H]2O[C@H](C(=O)O)[C@@H](O)[C@H]2O)n1` was -10.5% (inactive). For `CC(C)(C)C(c1nc2ccccc2[nH]1)n1c(Cc2csc3ccccc23)nc2ccccc21` (stereo not drawn) the value was 0.81% (inactive); for `C[C@H](CO)N1C[C@H](C)[C@@H](CN(C)C(=O)Nc2ccccc2F)OCc2cn(nn2)CCCC1=O`, 5.05% (inactive).

Regarding `COC(=O)[C@]12C[C@H](CC(=O)N3CCN(C(=O)C4CC4)CC3)C(=O)N(Cc3ccc4c(c3)OCO4)C1=C[C@H](C(C)(C)C)O[C@@H]2C`, the inhibition was 11.2% (inactive). For `O=C(NCCCN1CCOCC1)c1cnn2c(-c3ccccc3)cc(-c3ccccc3)nc12` the value was -2.5% (inactive); for `COc1ccc(CNC(=O)C2CCN(C(=O)c3ccco3)CC2)cc1`, 9.83% (inactive); for `S=C(NCc1cccs1)Nc1ccc(Cl)cc1`, 28.2% (active). In the case of `COC(=O)CCc1sc(Nc2ccc(Br)cc2)nc1-c1ccc(OC)cc1`, the inhibition is 7.69% (inactive). For `COc1cccc(CNc2nc(NCc3cccs3)nc3ccsc23)c1` the value was 2.65% (inactive). For `OC(c1ccccc1)(c1ccccc1)C1CCN(CCCOc2ccc(-c3ccsc3)cc2)CC1`, the inhibition was 15.6% (inactive).

Regarding `C=CCN=C1NC(c2ccccc2)C(C(=O)OC)=C(C)N1Cc1ccc(C(F)(F)F)cc1` (stereo not drawn), the inhibition is 7.52% (inactive). On to `COc1ccc(-c2csc(Nc3ccc(O)cc3)n2)cc1`, for which the inhibition was 24.8% (active). For `O=S(=O)(c1cccs1)N1CCCc2nc(-c3ccc(Br)cc3)ccc21` the value was -3.29% (inactive). In the case of `Cc1nnc(SCCCn2c(N3CCCCC3)nc3c2c(=O)[nH]c(=O)n3C)s1`, the inhibition was -8.33% (inactive).

Regarding `CC1CCc2[nH]c3ccc(C(=O)N(C)CC(=O)Nc4cccc(F)c4)cc3c2C1` (stereo not drawn), the inhibition was 28% (active). Regarding `O=C(NCc1ccccc1)c1ccc(CNc2c(N3CCCC3)c(=O)c2=O)cc1`, the inhibition was -4.58% (inactive). The value for `Cc1noc(C)c1NC(=O)Nc1ccc2c(c1)C(=O)N([C@H](C)CO)C[C@H](C)[C@H](CN(C)Cc1ccncc1)OCCCC[C@@H](C)O2` was 7.37% (inactive). Regarding `O=c1[nH]c(-c2ccccc2)cn1C1CCN(Cc2ccc(-c3nc4ccc(F)cc4nc3-c3ccccc3)cc2)CC1`, the inhibition was 6.41% (inactive). The value for `COCCNC(=S)N(C)[C@H]1C[C@H]2c3[nH]c4ccccc4c3CCN2C[C@H]1[C@H](C)O` was 8.23% (inactive).

On to `CC(=O)c1cccc(-c2cnc3c(NC=O)cc(-c4ccccc4Oc4ccccc4)cn23)c1`, for which the inhibition was -2.03% (inactive). For `COc1ccccc1C(=O)N1O[C@]23C=C[C@]14C[C@@H](O)CC[C@]4(C)C2CC[C@]1(C)[C@@H]([C@H](C)/C=C/[C@H](C)C(C)C)CC[C@H]13` (stereo partly drawn) the value was -2.43% (inactive); for `CCNS(=O)(=O)c1ccc(NC(=O)Nc2cccc(C(F)(F)F)c2)cc1`, 28.9% (active); for `COC(=O)C1=C(C)N(Cc2ccccc2C(F)(F)F)C(=NCC2CC2)NC1c1cccc(Cl)c1` (stereo not drawn), -11.5% (inactive).

Regarding `O=C(NS(=O)(=O)c1cccs1)[C@H]1O[C@@H](n2ccc(=O)[nH]c2=O)[C@H](O)[C@@H]1O`, the inhibition was 1.8% (inactive). In the case of `CC(C)(C)NC(=O)CSc1nnc(NC(=O)CCc2ccccc2)s1`, the inhibition was 0.73% (inactive). For `CCCCCCCCN1C(=O)[C@@H](CC(=O)NCc2ccc(C)o2)C[C@@]2(C(=O)OC)C1=C[C@H](C(C)(C)C)O[C@@H]2C` the value was 13.1% (inactive); for `CCOC(=O)CNC(=O)N(C)[C@H]1C[C@H]2c3[nH]c4c(-c5ccc6c(c5)OCO6)cccc4c3CCN2C(=O)[C@H]1[C@H](C)O`, -1.05% (inactive). As to `CCO[C@H]1OC(C(=O)N2CCCCCCC2)=C[C@@H](c2ccc(C(F)(F)F)cc2)[C@@H]1CCCO`, the inhibition was 5.85% (inactive). For `O=C1[C@@H](c2ccccc2)[C@@H](c2ccccc2)N1c1ccccc1` the value was -3.37% (inactive).

As for `COc1ccc(NC(=O)c2ccc(C#CC(C)(C)O)cc2)cc1`, the inhibition was -7.91% (inactive). Turning to `O=C(O)c1ccc(COc2c(F)c(F)cc(F)c2F)o1`, the inhibition was 5.24% (inactive). As to `CC(=O)Nc1ccc(S(=O)(=O)Nc2nccc(/C=C/c3ccccc3F)n2)cc1`, the inhibition was -5.08% (inactive).

With `COc1ccc(C(N)c2csc(NC(=O)Nc3cccc(C(F)(F)F)c3)n2)cc1` (stereo not drawn), the inhibition is 26.1% (active). The value for `CC(C)C[C@H](NC(=O)CC1CCCC1)C(=O)N1CCC[C@H]1C(=O)NCc1ccccc1` was 2.12% (inactive).
